Source: ChEMBL document CHEMBL5724801, “EUbOPEN Chemogenomics Library - Multiplex” (2024)
Where “and” joins values, the source holds several entries; their conditions need not be identical. Equal entries are not always repeated.

System: U2OS
Assay: Multiplex assay against U2OS
Format: toxicity, cell-based
Conditions: human
How it was run: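 Hoechst33342, BioTracker Green Microtubule Cytoskeleton Dye, MitoTracker Red and Annexin V Alexa Fluor 680 were added to live cells at seeding, and imaging on a CQ1 microscope at 37°C and 5% CO2 followed compound addition. Gating by CellPathfinder machine learning separated cells into Hoechst high-intensity objects or normal cells, then normal cells into healthy, pyknosed or fragmented nuclei, then pyknosed cells into mitotic or apoptotic. Per cents of healthy-nucleus cells are reported for the tubulin, mitochondrial-mass and membrane-permeability phenotypes.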

[1] = 12 h, 1 µM, compound concentration 1 uM
[2] = 12 h, 10 µM, compound concentration 10 uM
[3] = 24 h, 1 µM, compound concentration 1 uM
[4] = 24 h, 10 µM, compound concentration 10 uM
[5] = 48 h, 1 µM, compound concentration 1 uM
[6] = 48 h, 10 µM, compound concentration 10 uM

CCOC(=O)c1cnn(-c2ccc(NC(=O)C(Cl)=C(Cl)Cl)cc2)c1C(F)(F)F
Population Apoptotic (%) [1]: 35.29% and 57.89%
Population Fragmented Nuclei (%) [1]: 2.52% and 2.35%
Population Healthy Nuclei (%) [1]: 88.92% and 86.47%
Population Hoechst High Intensity Objects (%) [1]: 0%
Population Membrane Permeable-Phenotype (%) [1]: 0.57% and 2.72%
Population Mitochondria Different-Phenotype (%) [1]: 0.85% and 4.76%
Population Mitotic Cells (%) [1]: 64.71% and 42.11%
Population Normal (%) [1]: 100%
Population Pyknosed Nuclei (%) [1]: 8.56% and 11.18%
Population Tubulin-Different-Phenotype (%) [1]: 0.57% and 0%
Total Cell Count [1]: 397 and 170
Population Apoptotic (%) [2]: 21.96% and 33.6%
Population Fragmented Nuclei (%) [2]: 2.71% and 4.35%
Population Healthy Nuclei (%) [2]: 8.13% and 5.07%
Population Hoechst High Intensity Objects (%) [2]: 0%
Population Membrane Permeable-Phenotype (%) [2]: 11.11% and 28.57%
Population Mitotic Cells (%) [2]: 78.04% and 66.4%
Population Normal (%) [2]: 100%
Population Pyknosed Nuclei (%) [2]: 89.16% and 90.58%
Population Tubulin-Different-Phenotype (%) [2]: 25.93% and 14.29%
Total Cell Count [2]: 332 and 138
Population Apoptotic (%) [3]: 36.07% and 39.02%
Population Fragmented Nuclei (%) [3]: 1.33% and 1.84%
Population Healthy Nuclei (%) [3]: 87.12% and 79.26%
Population Hoechst High Intensity Objects (%) [3]: 0%
Population Membrane Permeable-Phenotype (%) [3]: 0.43% and 0.58%
Population Mitochondria Different-Phenotype (%) [3]: 0.43% and 4.07%
Population Mitotic Cells (%) [3]: 63.93% and 60.98%
Population Normal (%) [3]: 100%
Population Pyknosed Nuclei (%) [3]: 11.55% and 18.89%
Population Tubulin-Different-Phenotype (%) [3]: 0.22% and 0%
Total Cell Count [3]: 528 and 217
Population Apoptotic (%) [4]: 65.22% and 84.92%
Population Fragmented Nuclei (%) [4]: 3.27% and 2.76%
Population Healthy Nuclei (%) [4]: 7.74% and 10.34%
Population Hoechst High Intensity Objects (%) [4]: 0%
Population Membrane Permeable-Phenotype (%) [4]: 30.77% and 46.67%
Population Mitochondria Different-Phenotype (%) [4]: 0% and 13.33%
Population Mitotic Cells (%) [4]: 34.78% and 15.08%
Population Normal (%) [4]: 100%
Population Pyknosed Nuclei (%) [4]: 88.99% and 86.9%
Population Tubulin-Different-Phenotype (%) [4]: 57.69% and 60%
Total Cell Count [4]: 336 and 145
Population Apoptotic (%) [5]: 48.86% and 64.44%
Population Fragmented Nuclei (%) [5]: 5.03% and 2.12%
Population Healthy Nuclei (%) [5]: 85.95% and 84.24%
Population Hoechst High Intensity Objects (%) [5]: 0%
Population Membrane Permeable-Phenotype (%) [5]: 1.31% and 2.52%
Population Mitochondria Different-Phenotype (%) [5]: 0.12% and 2.16%
Population Mitotic Cells (%) [5]: 51.14% and 35.56%
Population Normal (%) [5]: 100%
Population Pyknosed Nuclei (%) [5]: 9.03% and 13.64%
Population Tubulin-Different-Phenotype (%) [5]: 1.07% and 1.44%
Total Cell Count [5]: 975 and 330
Population Apoptotic (%) [6]: 86.63% and 98.18%
Population Fragmented Nuclei (%) [6]: 2.51% and 10.64%
Population Healthy Nuclei (%) [6]: 38.87% and 50.35%
Population Hoechst High Intensity Objects (%) [6]: 0%
Population Membrane Permeable-Phenotype (%) [6]: 8.06% and 23.94%
Population Mitochondria Different-Phenotype (%) [6]: 11.29% and 15.49%
Population Normal (%) [6]: 100%
Population Pyknosed Nuclei (%) [6]: 58.62% and 39.01%
Population Tubulin-Different-Phenotype (%) [6]: 66.94% and 47.89%
Total Cell Count [6]: 319 and 141

COc1cc(Nc2ncc3c(n2)-c2ccc(Cl)cc2C(c2c(F)cccc2OC)=NC3)ccc1C(=O)O [ALISERTIB]
Population Apoptotic (%) [1]: 63% and 71%
Population Fragmented Nuclei (%) [1]: 23% and 35%
Population Healthy Nuclei (%) [1]: 65% and 55%
Population Hoechst High Intensity Objects (%) [1]: 1% and 4%
Population Membrane Permeable-Phenotype (%) [1]: 4% and 8%
Population Mitochondria Different-Phenotype (%) [1]: 3% and 4%
Population Mitotic Cells (%) [1]: 36% and 28%
Population Normal (%) [1]: 98% and 95%
Population Pyknosed Nuclei (%) [1]: 10% and 8%
Population Tubulin-Different-Phenotype (%) [1]: 3% and 11%
Population Apoptotic (%) [2]: 79% and 71%
Population Fragmented Nuclei (%) [2]: 31% and 12%
Population Healthy Nuclei (%) [2]: 57% and 82%
Population Hoechst High Intensity Objects (%) [2]: 3% and 2%
Population Membrane Permeable-Phenotype (%) [2]: 11% and 5%
Population Mitochondria Different-Phenotype (%) [2]: 5% and 1%
Population Mitotic Cells (%) [2]: 20% and 28%
Population Normal (%) [2]: 96% and 97%
Population Pyknosed Nuclei (%) [2]: 11% and 5%
Population Tubulin-Different-Phenotype (%) [2]: 4% and 0%
Population Apoptotic (%) [3]: 78% and 75%
Population Fragmented Nuclei (%) [3]: 26% and 20%
Population Healthy Nuclei (%) [3]: 64% and 63%
Population Hoechst High Intensity Objects (%) [3]: 1% and 2%
Population Membrane Permeable-Phenotype (%) [3]: 9% and 6%
Population Mitochondria Different-Phenotype (%) [3]: 4% and 2%
Population Mitotic Cells (%) [3]: 21% and 25%
Population Normal (%) [3]: 98% and 97%
Population Pyknosed Nuclei (%) [3]: 8% and 15%
Population Tubulin-Different-Phenotype (%) [3]: 5% and 2%
Population Apoptotic (%) [4]: 84% and 90%
Population Fragmented Nuclei (%) [4]: 30% and 12%
Population Healthy Nuclei (%) [4]: 55% and 77%
Population Hoechst High Intensity Objects (%) [4]: 4%
Population Membrane Permeable-Phenotype (%) [4]: 13% and 9%
Population Mitochondria Different-Phenotype (%) [4]: 5% and 4%
Population Mitotic Cells (%) [4]: 15% and 9%
Population Normal (%) [4]: 95%
Population Pyknosed Nuclei (%) [4]: 13% and 9%
Population Tubulin-Different-Phenotype (%) [4]: 4% and 5%
Population Apoptotic (%) [5]: 85% and 78%
Population Fragmented Nuclei (%) [5]: 28% and 29%
Population Healthy Nuclei (%) [5]: 59% and 53%
Population Hoechst High Intensity Objects (%) [5]: 3%
Population Membrane Permeable-Phenotype (%) [5]: 6% and 11%
Population Mitochondria Different-Phenotype (%) [5]: 5% and 6%
Population Mitotic Cells (%) [5]: 14% and 21%
Population Normal (%) [5]: 96%
Population Pyknosed Nuclei (%) [5]: 12% and 17%
Population Tubulin-Different-Phenotype (%) [5]: 3% and 4%
Population Apoptotic (%) [6]: 88%
Population Fragmented Nuclei (%) [6]: 34% and 16%
Population Healthy Nuclei (%) [6]: 44% and 70%
Population Hoechst High Intensity Objects (%) [6]: 9% and 5%
Population Membrane Permeable-Phenotype (%) [6]: 16% and 7%
Population Mitochondria Different-Phenotype (%) [6]: 9% and 3%
Population Mitotic Cells (%) [6]: 11%
Population Normal (%) [6]: 90% and 94%
Population Pyknosed Nuclei (%) [6]: 21% and 13%
Population Tubulin-Different-Phenotype (%) [6]: 9% and 2%

CN(C)Cc1cccc(NC(=C2C(=O)Nc3cc(C(=O)N(C)C)ccc32)c2ccccc2)c1
Population Apoptotic (%) [1]: 28.26% and 30.43%
Population Fragmented Nuclei (%) [1]: 2.06% and 3.41%
Population Healthy Nuclei (%) [1]: 87.39% and 83.52%
Population Hoechst High Intensity Objects (%) [1]: 0%
Population Membrane Permeable-Phenotype (%) [1]: 0.52% and 6.8%
Population Mitochondria Different-Phenotype (%) [1]: 0% and 12.24%
Population Mitotic Cells (%) [1]: 71.74% and 69.57%
Population Normal (%) [1]: 100%
Population Pyknosed Nuclei (%) [1]: 10.55% and 13.07%
Population Tubulin-Different-Phenotype (%) [1]: 2.1% and 0.68%
Total Cell Count [1]: 436 and 176
Population Apoptotic (%) [2]: 55.32% and 60.53%
Population Fragmented Nuclei (%) [2]: 3.8% and 4.6%
Population Healthy Nuclei (%) [2]: 81.33% and 73.56%
Population Hoechst High Intensity Objects (%) [2]: 0%
Population Membrane Permeable-Phenotype (%) [2]: 17.12% and 38.28%
Population Mitotic Cells (%) [2]: 44.68% and 39.47%
Population Normal (%) [2]: 100%
Population Pyknosed Nuclei (%) [2]: 14.87% and 21.84%
Population Tubulin-Different-Phenotype (%) [2]: 58.37% and 42.19%
Total Cell Count [2]: 316 and 174
Population Apoptotic (%) [3]: 51.56% and 40%
Population Fragmented Nuclei (%) [3]: 1.88% and 1.95%
Population Healthy Nuclei (%) [3]: 87.2% and 85.85%
Population Hoechst High Intensity Objects (%) [3]: 0.17% and 0%
Population Membrane Permeable-Phenotype (%) [3]: 1.76% and 3.98%
Population Mitotic Cells (%) [3]: 48.44% and 60%
Population Normal (%) [3]: 99.83% and 100%
Population Pyknosed Nuclei (%) [3]: 10.92% and 12.2%
Population Tubulin-Different-Phenotype (%) [3]: 1.96% and 2.27%
Total Cell Count [3]: 587 and 205
Population Apoptotic (%) [4]: 70.87% and 69.84%
Population Fragmented Nuclei (%) [4]: 5.07% and 6.21%
Population Healthy Nuclei (%) [4]: 65.92% and 58.19%
Population Hoechst High Intensity Objects (%) [4]: 0.28% and 0%
Population Membrane Permeable-Phenotype (%) [4]: 18.8% and 30.1%
Population Mitotic Cells (%) [4]: 29.13% and 30.16%
Population Normal (%) [4]: 99.72% and 100%
Population Pyknosed Nuclei (%) [4]: 29.01% and 35.59%
Population Tubulin-Different-Phenotype (%) [4]: 47.86% and 58.25%
Total Cell Count [4]: 356 and 177
Population Apoptotic (%) [5]: 54.74% and 41.51%
Population Fragmented Nuclei (%) [5]: 2.6% and 1.21%
Population Healthy Nuclei (%) [5]: 87.9% and 82.73%
Population Hoechst High Intensity Objects (%) [5]: 0%
Population Membrane Permeable-Phenotype (%) [5]: 1.02% and 2.56%
Population Mitochondria Different-Phenotype (%) [5]: 0% and 5.13%
Population Mitotic Cells (%) [5]: 45.26% and 58.49%
Population Normal (%) [5]: 100%
Population Pyknosed Nuclei (%) [5]: 9.5% and 16.06%
Population Tubulin-Different-Phenotype (%) [5]: 0.57% and 2.56%
Population Apoptotic (%) [6]: 82.42% and 88.41%
Population Fragmented Nuclei (%) [6]: 3.22% and 2.72%
Population Healthy Nuclei (%) [6]: 72.39% and 59.78%
Population Hoechst High Intensity Objects (%) [6]: 0%
Population Mitochondria Different-Phenotype (%) [6]: 14.07% and 38.18%
Population Mitotic Cells (%) [6]: 17.58% and 11.59%
Population Normal (%) [6]: 100%
Population Pyknosed Nuclei (%) [6]: 24.4% and 37.5%
Population Tubulin-Different-Phenotype (%) [6]: 61.85% and 69.09%
Total Cell Count [6]: 373 and 184
